Results published in ChEMBL document CHEMBL1139294, “11-Phenyl-[b,e]-dibenzazepine compounds: novel antitumor agents” (Bioorg Med Chem Lett, 2009).

Key:
A549 = assay: Antiproliferative activity against human A549 cells by SRB assay; type: functional, cell-based
HT-29 [1] = assay: Antiproliferative activity against human HT-29 cells by SRB assay; type: functional, cell-based
MCF7 = assay: Antiproliferative activity against human MCF7 cells by SRB assay; type: functional, cell-based
HepG2 = assay: Antiproliferative activity against human HepG2 cells by SRB assay; type: functional, cell-based
U-118-MG = assay: Antiproliferative activity against human U118MG cells by SRB assay; type: functional, cell-based
HeLa = assay: Antiproliferative activity against human HeLa cells by SRB assay; type: functional, cell-based
MDA-MB-231 = assay: Antiproliferative activity against human MDA-MB-231 cells by SRB assay; type: functional, cell-based
[2] = Antiproliferative activity against human MMRU cells by SRB assay; type: functional, cell-based
[3] = Antiproliferative activity against human HTB-174 cells by SRB assay; type: functional, cell-based
NCI-H460 = assay: Cell cycle arrest in human H460 cells assessed as DNA content at G0-G1 phase at 50 uM after 16 hrs by flow cytometry; type: functional
How it was run: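 H-460 NSCLC cells serum-starved 72 h, then exposed to 50 µM for 16 h, with DMSO vehicle control. Harvested cells were washed in cold PBS and fixed in 70% ethanol at 4 °C for at least 4 h. They were treated with 3 mg/ml RNase plus 50 µg/ml propidium iodide for 30 min at 37 °C. Flow cytometry gave percent cells in G0–G1, S and G2–M.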

HT-29 [4] = assay: Cell cycle arrest in human HT-29 cells assessed as DNA content at G0-G1 phase at 25 uM after 16 hrs by flow cytometry; type: functional
How it was run: (§1)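 HT-29 colon carcinoma cells were grown in complete medium and treated at 25 or 50 µM for 16 h, with 0.1% DMSO as vehicle. Cells were washed in cold PBS and fixed in 70% ethanol (4 °C, ≥4 h). Staining used 3 mg/ml ribonuclease and 50 µg/ml propidium iodide for 30 min at 37 °C. Phase distribution was measured by flow cytometry.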

HT-29 [5] = assay: Cell cycle arrest in human HT-29 cells assessed as DNA content at S phase at 25 uM after 16 hrs by flow cytometry; type: functional; how it was run: as §1
HT-29 [6] = assay: Cell cycle arrest in human HT-29 cells assessed as DNA content at G2-M phase at 25 uM after 16 hrs by flow cytometry; type: functional; how it was run: as §1
HT-29 [7] = assay: Cell cycle arrest in human HT-29 cells assessed as DNA content at G0-G1 phase at 50 uM by flow cytometry; type: functional; how it was run: as §1
HT-29 [8] = assay: Cell cycle arrest in human HT-29 cells assessed as DNA content at S phase at 50 uM by flow cytometry; type: functional; how it was run: as §1
HT-29 [9] = assay: Cell cycle arrest in human HT-29 cells assessed as DNA content at G2-M phase at 50 uM by flow cytometry; type: functional; how it was run: as §1

SMILES | IC50 (A549; Homo sapiens, A549) | IC50 (HT-29 [1]; Homo sapiens, HT-29) | IC50 (MCF7) | IC50 (HepG2) | IC50 (U-118-MG) | IC50 (HeLa) | IC50 (MDA-MB-231) | IC50 ([2]; Homo sapiens, MMRU) | IC50 [3] | also measured
Clc1ccccc1C1c2ccccc2CNc2ccccc21 (centres undefined) | 5400 nM | 1200 nM | 2700 nM | 900 nM | 1400 nM | 1100 nM | 1300 nM | – | – | –
COc1ccc2c(c1)C(c1ccccc1Cl)c1cc(Cl)ccc1N(C(=O)c1ccc([N+](=O)[O-])cc1)C2 (centres undefined) | 600 nM | 200 nM | 700 nM | 400 nM | 400 nM | 200 nM | 400 nM | 200 nM | 200 nM | –
O=C(Oc1ccccc1)N1Cc2ccccc2C(c2ccccc2Cl)c2ccccc21 (centres undefined) | – | 5000 nM | 4200 nM | 3600 nM | – | – | – | – | – | –
O=C(c1ccc([N+](=O)[O-])cc1)N1Cc2ccccc2C(c2ccccc2)c2ccccc21 (centres undefined) | – | 700 nM | – | 900 nM | 900 nM | 600 nM | – | 500 nM | 700 nM | –
O=C(c1ccccc1)N1Cc2ccccc2C(c2ccccc2Cl)c2ccccc21 (centres undefined) | 2500 nM | 600 nM | 1500 nM | 800 nM | 1300 nM | 900 nM | 1200 nM | – | – | –
CN1Cc2ccccc2C(c2ccccc2Cl)c2ccccc21 (centres undefined) | 11400 nM | 9700 nM | 1700 nM | – | – | – | – | 4600 nM | – | –
COc1ccc2c(c1)CN(C(=O)c1ccc([N+](=O)[O-])cc1)c1ccc(Cl)cc1C2c1ccccc1Cl (centres undefined) | 1500 nM | 600 nM | 1300 nM | 900 nM | 800 nM | 500 nM | 900 nM | 500 nM | 500 nM | –
COC(=O)N1Cc2ccccc2C(c2ccccc2)c2ccccc21 (centres undefined) | > 10000 nM | > 10000 nM | – | – | – | – | – | 10000 nM | – | –
CN(C)c1ccc(C(=O)N2Cc3ccccc3C(c3ccccc3)c3ccccc32)cc1 (centres undefined) | 2100 nM | 1000 nM | 1700 nM | 1000 nM | 2600 nM | 900 nM | 1700 nM | – | – | –
C[N+](C)(C)c1ccc(C(=O)N2Cc3ccccc3C(c3ccccc3)c3ccccc32)cc1 (centres undefined) | 2000 nM | 1100 nM | 1700 nM | 1000 nM | 1800 nM | 400 nM | 1300 nM | – | – | –
O=C(Nc1ccc([N+](=O)[O-])cc1)N1Cc2ccccc2C(c2ccccc2Cl)c2ccccc21 (centres undefined) | > 5000 nM | 4800 nM | 2400 nM | 4500 nM | – | – | – | 3100 nM | 4000 nM | –
COc1ccc(C(=O)N2Cc3ccccc3C(c3ccccc3Cl)c3ccccc32)cc1 (centres undefined) | 1100 nM | 400 nM | 500 nM | 400 nM | 400 nM | 200 nM | – | 200 nM | 300 nM | –
O=C(c1ccc([N+](=O)[O-])cc1)N1Cc2ccccc2C(c2ccccc2Cl)c2ccccc21 (single isomer, unassigned; 9b) | – | – | – | – | – | – | – | – | – | Activity (NCI-H460): 74.96%
Nc1ccc(C(=O)N2Cc3ccccc3C(c3ccccc3Cl)c3ccccc32)cc1 (centres undefined) | 3700 nM | 1700 nM | 1100 nM | 1500 nM | 1600 nM | 500 nM | 1200 nM | – | – | –
O=C(c1ccccc1)N1Cc2ccccc2C(c2ccccc2)c2ccccc21 (stereo in doubt; 13) | > 10000 nM | – | – | – | – | – | – | – | – | IC50 (HT-29 [1]; ht-29): > 10000 nM; IC50 ([2]; mmru): > 10000 nM
CC(C)(C)Oc1cccc(C(=O)N2Cc3ccccc3C(c3ccccc3)c3ccccc32)c1 (centres undefined) | > 5000 nM | 1700 nM | 4500 nM | 2600 nM | – | – | – | 2500 nM | 3600 nM | –
O=C(c1ccc([N+](=O)[O-])cc1)N1Cc2ccccc2C(c2ccccc2Cl)c2ccccc21 (stereo in doubt; 9) | 800 nM | 300 nM | 600 nM | 300 nM | 500 nM | 300 nM | 500 nM | 200 nM | 100 nM | Activity (HT-29 [4]): 63.68%; Activity (HT-29 [5]): 25.79%; Activity (HT-29 [6]): 10.53%; Activity (HT-29 [7]): 69.22%; Activity (HT-29 [8]): 18.08%; Activity (HT-29 [9]): 12.69%; Activity (NCI-H460): 73.95%
Clc1ccccc1C1c2ccccc2CN(Cc2ccccc2)c2ccccc21 (centres undefined) | > 5000 nM | > 5000 nM | 4300 nM | 4500 nM | – | > 5000 nM | > 5000 nM | – | – | –
O=C(c1ccc([N+](=O)[O-])cc1)N1Cc2ccccc2C(c2ccccc2Cl)c2ccccc21 (single isomer, unassigned; 9a) | – | – | – | – | – | – | – | – | – | Activity (NCI-H460): 71.06%
CC(C)(C)Oc1cccc(C(=O)N2Cc3ccccc3C(c3ccccc3Cl)c3ccccc32)c1 (centres undefined) | 3700 nM | 1700 nM | 3400 nM | 1200 nM | 2500 nM | 1400 nM | 1500 nM | – | – | –
O=C(c1ccccc1)N1Cc2ccccc2C(c2ccccc2)c2ccccc21 (stereo in doubt; 17) | – | – | 4200 nM | 3400 nM | – | – | – | – | 2600 nM | IC50 (A549; a549): > 5000 nM; IC50 (HT-29 [1]; ht-29): 2600 nM; IC50 ([2]; mmru): 2700 nM
